pKi: −log10 of the molar value.
Key:
Thymidylate synthase [1] = target: T1, Thymidylate synthase (Homo sapiens, UniProt P04818); assay: Inhibitory activity against human thymidylate synthase with variable concentration of dUMP and fixed N5,10-CH2-H4PteGlu (200 uM)
Thymidylate synthase [2] = target: T1, Thymidylate synthase; assay: Inhibitory activity against human thymidylate synthase with variable concentration of N5, 10-CH2-H4PteGlu and fixed dUMP (100 uM)
Outline: (§1)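 HeLa-S3 TS purified on methotrexate–Sephadex. Tritium release from [5-3H]dUMP with dUMP fixed at 100 μM and CH2-H4PteGlu varied, in 150 mM Tris-HCl pH 7.5 with DTT, NaF, formaldehyde, BSA and sucrose. Reactions ran at 37 °C for 60 min, were stopped with TCA, treated with charcoal, and the supernatant counted. Apparent Ki from replots of double-reciprocal slopes (competitive) or intercepts (noncompetitive) against inhibitor concentration.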

[3] = Apparent Ki value for the inhibition of human thymidylate synthase in the presence of variable conc. of N5,10-CH2-H4PteGlu
Outline: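 Thymidylate synthase purified from HeLa-S3 cells by methotrexate–Sephadex chromatography. Tritium-release assay, 37 °C for 60 min, at pH 7.5 (Tris-HCl) with DTT, NaF, formaldehyde, BSA and sucrose. dUMP (with [5-3H]dUMP, 10:1) fixed at 100 μM; CH2-H4PteGlu varied. Inhibitor tested at several concentrations. Lineweaver–Burk plots; slopes (competitive) or intercepts (noncompetitive) replotted against inhibitor concentration.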

[4] = Apparent Ki value for the inhibition of human thymidylate synthase in the presence of variable conc. of dUMP
Outline: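 Enzyme is HeLa-S3 thymidylate synthase, purified on methotrexate–Sephadex. Tritium release from [5-3H]dUMP (10:1 with dUMP), with dUMP varied and CH2-H4PteGlu fixed at 200 μM. Tris-HCl pH 7.5 buffer with DTT, NaF, formaldehyde, BSA and sucrose; 37 °C, 60 min. Inhibitor at several concentrations; double-reciprocal slopes or intercepts replotted against inhibitor concentration.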

[5] = Apparent Ki value for the inhibition of human thymidylate synthase in the presence of variable conc. of N5,10-CH2-H4PteGlu; Ki/Km; outline: as §1
[6] = Apparent Ki value for the inhibition of human thymidylate synthase in the presence of variable conc. of dUMP; Ki/Km
Thymidylate synthase [7] = target: T1, Thymidylate synthase; assay: Km of dUMP for human thymidylate synthase with variable concentration of dUMP and fixed N5,10-CH2-H4PteGlu (200 uM)

T1 sequence (P04818 whole entry): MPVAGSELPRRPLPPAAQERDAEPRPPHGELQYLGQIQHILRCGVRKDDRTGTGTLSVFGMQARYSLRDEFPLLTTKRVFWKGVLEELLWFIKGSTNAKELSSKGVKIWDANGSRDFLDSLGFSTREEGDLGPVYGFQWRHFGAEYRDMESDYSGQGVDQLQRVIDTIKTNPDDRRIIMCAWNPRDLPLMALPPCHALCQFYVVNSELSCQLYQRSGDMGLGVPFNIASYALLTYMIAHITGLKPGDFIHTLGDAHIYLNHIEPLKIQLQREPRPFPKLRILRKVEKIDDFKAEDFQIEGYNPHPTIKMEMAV

Row | SMILES | pKi (Thymidylate synthase [1]) | pKi (Thymidylate synthase [2]) | Ratio [5] | Ratio [6] | Km (Thymidylate synthase [7]) [µM] | Ratio [3] | Ratio [4]
1 | CCOC(=O)CCC(NC(=O)c1ccc(N(CC2CCc3nc(N)[nH]c(=O)c3N2)N=O)cc1)C(=O)OCC (configuration not stated) | 3.62 | 3.82 | – | – | – | – | –
2 | Nc1nc2c(c(=O)[nH]1)N(Cc1cn([C@H]3C[C@H](O)[C@@H](COP(O)O)O3)c(=O)[nH]c1=O)C(CNc1ccc(C(=O)NC(CCC(=O)O)C(=O)O)cc1)CC2 (some centres not stated) | 7.24 | 6.60 | – | – | – | 0.005 | 0.02
3 | Nc1nc2c(c(=O)[nH]1)N(Cc1cn([C@H]3C[C@H](O)[C@@H](CO)O3)c(=O)[nH]c1=O)C(CNc1ccc(C(=O)NC(CCC(=O)O)C(=O)O)cc1)CC2 (some centres not stated) | 3.82 | 3.62 | 4.8 | 50 | – | – | –
4 | CCOC(=O)CCC(NC(=O)c1ccc(N(CC2CCc3nc(N)nc(O)c3N2)N=O)cc1)C(=O)OCC (configuration not stated) | – | – | – | – | – | 3 | 80

Now from value to molecule, other results behind:

Row | pKi (Thymidylate synthase [1]) | pKi (Thymidylate synthase [2]) | Ratio [5] | Ratio [6] | Km (Thymidylate synthase [7]) [µM] | SMILES | Ratio [3] | Ratio [4]
5 | 3.92 | 3.15 | 14 | 40 | – | COP(=O)(O)OC[C@H]1O[C@@H](n2cc(CN3c4c(nc(N)[nH]c4=O)CCC3CNc3ccc(C(=O)NC(CCC(=O)O)C(=O)O)cc3)c(=O)[nH]c2=O)C[C@@H]1O (some centres not stated) | – | –
6 | – | – | – | – | 3 | O=c1ccn([C@H]2C[C@H](O)[C@@H](COP(=O)(O)O)O2)c(=O)[nH]1 [DEOXYURIDINE MONOPHOSPHATE] | – | –

Reference: ChEMBL document CHEMBL1122546, “A potent multisubstrate analogue inhibitor of human thymidylate synthetase” (J Med Chem, 1984)
